Results reported in ChEMBL document CHEMBL1131210, “5-(5,6-Dichloro-2-indolyl)-2-methoxy-2,4-pentadienamides: novel and selective inhibitors of the vacuolar H+-ATPase of osteoclasts with bone antiresorptive activity” (J Med Chem, 1998).

Tests used:
[1] = In vitro inhibition of bone resorption by isolated Human osteoclastoma cells by the number of excavations (pits/bone slice); format: functional
Method in brief: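 Human giant-cell-tumour osteoclasts were HLA-I bead-depleted and seeded on bone slices (4000 cells/well), 8 slices per concentration, then cultured 48 h in D-MEM. Slices were glutaraldehyde-fixed and TRAP-stained, and cells were bleached off. Slices were gold-coated and resorption pits counted by light microscopy, expressed as pits/bone slice.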

[2] = target: T1, V-type proton ATPase 116 kDa subunit a 1 (Gallus gallus, UniProt Q9I8D0); experiment: (§1) Compound was tested for inhibition of V-ATPase from Chicken osteoclasts (cOc)
Method in brief: (§2)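 Bafilomycin-sensitive ATPase activity in sucrose-gradient-purified membrane vesicles from medullary bone of calcium-starved egg-laying hens, 20–40 μg protein/mL. Medium: 0.2 M sucrose, 50 mM KCl, 10 mM Hepes-Tris pH 8, 1 mM CDTA, 1 mM ATP, 0.1 mM molybdate, 5 μM valinomycin, 5 μM nigericin. Started with 5 mM MgSO4; 30 min, 37 °C; phosphate release by malachite green.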

[3] = In vitro inhibition of bone resorption by isolated Human osteoclastoma cells (ELISA); format: functional
Method in brief: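 Collagenase-dispersed osteoclastoma cells, negatively selected with HLA-I Dynabeads, were settled on bone slices at 4000 cells/well. Compound was added at several concentrations, with 8 slices per concentration. After 48 h in D-MEM, type I collagen fragments released into the supernatant were quantified by ELISA.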

[4] = target: T1, V-type proton ATPase 116 kDa subunit a 1; experiment: Compound was tested for inhibition of V-ATPase from Chicken adrenal glands(cAG); format: tissue-based, Adrenal gland
Method in brief: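 Bafilomycin-sensitive ATPase in purified microsomal membranes from whole chicken adrenal glands (two-step 35%/50% sucrose gradient), 20–40 μg protein/mL. Medium: 0.2 M sucrose, 50 mM KCl, 10 mM Hepes-Tris pH 7.4, 1 mM CDTA, 1 mM ATP, 0.1 mM molybdate, 5 μM valinomycin, 5 μM nigericin. Started with 5 mM MgSO4, 30 min at 37 °C, phosphate read by malachite green.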

[5] = target: V-type proton ATPase subunit B, kidney isoform (Homo sapiens, UniProt P15313); experiment: Compound was tested for inhibition of V-ATPase from human kidney cortex(hK)
Method in brief: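 Brush border membranes from frozen human kidney cortex, about 70 μg protein/mL. Bafilomycin-sensitive ATPase in 0.2 M sucrose, 50 mM KCl, 10 mM Hepes-Tris pH 7.4, 1 mM CDTA, 1 mM ATP, 0.1 mM molybdate, 5 μM valinomycin, 5 μM nigericin. Started with 5 mM MgSO4, 30 min at 37 °C, Pi measured colorimetrically (malachite green).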

[6] = target: T1, V-type proton ATPase 116 kDa subunit a 1; experiment: as §1; format: functional; method in brief: as §2

V-type proton ATPase subunit B, kidney isoform, sequence (P15313 whole entry, canonical isoform): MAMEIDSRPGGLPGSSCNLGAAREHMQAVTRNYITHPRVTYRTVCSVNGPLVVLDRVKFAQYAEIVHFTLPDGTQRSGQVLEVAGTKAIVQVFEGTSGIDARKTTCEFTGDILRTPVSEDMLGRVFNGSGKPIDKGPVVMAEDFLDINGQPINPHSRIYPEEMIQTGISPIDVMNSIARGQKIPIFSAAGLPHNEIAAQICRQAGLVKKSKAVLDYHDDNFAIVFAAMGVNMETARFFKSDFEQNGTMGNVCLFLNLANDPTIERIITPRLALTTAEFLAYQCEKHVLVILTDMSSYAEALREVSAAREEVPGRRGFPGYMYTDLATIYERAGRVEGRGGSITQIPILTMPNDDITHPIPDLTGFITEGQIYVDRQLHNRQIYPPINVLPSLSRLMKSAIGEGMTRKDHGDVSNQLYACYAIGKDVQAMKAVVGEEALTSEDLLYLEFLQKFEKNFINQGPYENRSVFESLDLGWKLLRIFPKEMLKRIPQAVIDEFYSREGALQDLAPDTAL
T1 sequence (Q9I8D0 whole entry): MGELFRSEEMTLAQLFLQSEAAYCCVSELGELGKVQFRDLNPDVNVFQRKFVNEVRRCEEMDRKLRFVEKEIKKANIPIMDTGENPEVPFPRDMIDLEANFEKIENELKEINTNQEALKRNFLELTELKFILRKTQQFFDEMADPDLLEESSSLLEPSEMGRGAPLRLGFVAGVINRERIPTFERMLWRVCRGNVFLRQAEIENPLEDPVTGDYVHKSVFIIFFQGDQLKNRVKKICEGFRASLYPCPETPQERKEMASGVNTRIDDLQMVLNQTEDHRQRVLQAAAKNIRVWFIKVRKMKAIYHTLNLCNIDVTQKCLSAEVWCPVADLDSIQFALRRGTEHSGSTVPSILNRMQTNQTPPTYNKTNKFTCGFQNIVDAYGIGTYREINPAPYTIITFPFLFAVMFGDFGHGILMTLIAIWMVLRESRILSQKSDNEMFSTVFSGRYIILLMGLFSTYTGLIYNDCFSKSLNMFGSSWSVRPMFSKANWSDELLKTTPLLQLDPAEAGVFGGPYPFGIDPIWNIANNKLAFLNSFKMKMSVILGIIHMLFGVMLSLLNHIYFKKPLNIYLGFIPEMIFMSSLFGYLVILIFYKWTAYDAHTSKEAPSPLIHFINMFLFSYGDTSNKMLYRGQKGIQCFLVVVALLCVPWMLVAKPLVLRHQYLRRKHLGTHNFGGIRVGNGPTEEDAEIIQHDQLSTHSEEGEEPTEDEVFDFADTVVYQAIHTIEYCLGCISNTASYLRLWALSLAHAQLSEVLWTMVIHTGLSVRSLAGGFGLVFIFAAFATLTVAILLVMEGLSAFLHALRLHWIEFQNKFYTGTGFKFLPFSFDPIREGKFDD

Row | IC50 [1] [µM] | IC50 [2] [µM] | IC50 [3] [µM] | IC50 [4] [µM] | IC50 [5] [µM] | IC50 [6] [µM] | SMILES
1 | – | 30 | – | – | – | 30 | COC(=O)/C(=C\C=C\c1cc2ccccc2[nH]1)OC
2 | 0.18 | 0.18 | 0.14 | 2.8 | 3 | – | CCN(CC)CCCNC(=O)/C(=C/C=C/c1cc2cc(Cl)c(Cl)cc2[nH]1)OC
3 | 0.03 | 0.06 | 0.01 | 0.93 | 0.37 | – | CO/C(=C\C=C\c1cc2cc(Cl)c(Cl)cc2[nH]1)C(=O)NCCCN1CCN(c2ncccn2)CC1
4 | 0.04 | 0.08 | 0.03 | 0.82 | 0.44 | – | CO/C(=C\C=C\c1cc2cc(Cl)c(Cl)cc2[nH]1)C(=O)NC1CC(C)(C)NC(C)(C)C1

Row | SMILES | IC50 [1] [µM] | IC50 [2] [µM] | IC50 [3] [µM] | IC50 [4] [µM] | IC50 [5] [µM] | IC50 [6] [µM]
5 | CO/C(=C\C=C\c1cc2cc(Cl)c(Cl)cc2[nH]1)C(=O)NC1C[C@H]2CC[C@@H](C1)N2C (some centres not stated) | 0.03 | 0.1 | 0.03 | 2.5 | 1.32 | –
